Experimental data taken from ChEMBL document CHEMBL1122440, “2'-O-nitro-1-beta-D-arabinofuranosylcytosine. A new derivative of 1-beta-D-arabinofuranosylcytosine that resists enzymatic deamination and has antileukemic activity” (J Med Chem, 1983).

Experiments:
CCRF-CEM = assay: Cytotoxicity against CCRF-CEM human leukemic lymphoblastoid cell lines; assay type: functional, cell-based
L1210 [1] = assay: Antileukemic activity against L1210 leukemia cells in female B6D2F1/J mice at 34 mg/kg dose(Mean increased life span, calculated as (T/C-1)X100); assay type: functional, Mus musculus
Outline: (§1)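 Female B6D2F1/J mice (about 20 g) inoculated ip on day 0 with ascites fluid containing 10^6 L1210 cells. Starting 24 h later, hydrochloride salt given ip daily for 7 consecutive days in water (neutralized with 1 N NaOH when necessary), 0.01 mL/g body weight. Five mice per dose. Life span reported as mean ± 1 SD. Increased life span calculated as (T/C - 1) × 100 against untreated controls.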

MOLT-4 = assay: Cytotoxicity against MOLT-4 human leukemic lymphoblastoid cell lines; assay type: functional, cell-based
L1210 [2] = assay: Antileukemic activity against L1210 leukemia cells in female B6D2F1/J mice at 156 mg/kg dose(Mean increased life span, calculated as (T/C-1)X100); assay type: functional, Mus musculus; outline: as §1
L1210 [3] = assay: Antileukemic activity against L1210 leukemia cells in female B6D2F1/J mice at 93 mg/kg dose (post inoculation life span, days); assay type: functional, Mus musculus; outline: as §1
RPMI 6410 = assay: Cytotoxicity against RPMI-6410 human leukemic lymphoblastoid cell lines; assay type: functional, cell-based
L1210 [4] = assay: Antileukemic activity against L1210 leukemia cells in female B6D2F1/J mice at 208 mg/kg dose(Mean increased life span, calculated as […]; assay type: functional, Mus musculus; outline: as §1
CCRF-CEM/ara-C = assay: Cytotoxicity against CCRF-CEM/ara-C human leukemic lymphoblastoid cell lines; assay type: functional, cell-based
Outline: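 Ara-C-resistant subline of CCRF-CEM human leukemic lymphoblasts, deficient in deoxycytidine kinase activity. Growth inhibition measured in culture.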

L1210 [5] = assay: Antileukemic activity against L1210 leukemia cells in female B6D2F1/J mice at 34 mg/kg dose (post inoculation life span, days); assay type: functional, Mus musculus; outline: as §1
L1210 [6] = assay: Antileukemic activity against L1210 leukemia cells in female B6D2F1/J mice at 93 mg/kg dose(Mean increased life span, calculated as (T/C-1)X100); assay type: functional, Mus musculus; outline: as §1
L1210 [7] = assay: Antileukemic activity against L1210 leukemia cells in female B6D2F1/J mice at 56 mg/kg dose(Mean increased life span, calculated as (T/C-1)[…]); assay type: functional, Mus musculus; outline: as §1
L1210 [8] = assay: Antileukemic activity against L1210 leukemia cells in female B6D2F1/J mice at 56 mg/kg dose (post inoculation life span, days); assay type: functional, Mus musculus; outline: as §1
L1210 [9] = assay: Antileukemic activity against L1210 leukemia cells in female B6D2F1/J mice at 208 mg/kg dose (post inoculation life span, days); assay type: functional, Mus musculus; outline: as §1
L1210 [10] = assay: Antileukemic activity against L1210 leukemia cells in female B6D2F1/J mice at 156 mg/kg dose (post inoculation life span, days); assay type: functional, Mus musculus; outline: as §1
L1210 [11] = assay: Antileukemic activity against L1210 leukemia cells in female B6D2F1/J mice at 56 mg/kg dose(Mean increased life span, calculated as (T/C-1)X100); assay type: functional, Mus musculus; outline: as §1
L1210 [12] = assay: Antileukemic activity against L1210 leukemia cells in female B6D2F1/J mice at 208 mg/kg dose(Mean increased life span, calculated as (T/C-1)X100); assay type: functional, Mus musculus; outline: as §1

| Compound | IC50 (CCRF-CEM) | Mean increased life span (L1210 [1]) | IC50 (MOLT-4) | Mean increased life span (L1210 [2]) | Life span (L1210 [3]) | IC50 (RPMI 6410) | Mean increased life span (L1210 [4]) | IC50 (CCRF-CEM/ara-C) | Life span (L1210 [5]) | Mean increased life span (L1210 [6]) | Mean increased life span (L1210 [7]) | Life span (L1210 [8]) | Life span (L1210 [9]) | Life span (L1210 [10]) | Mean increased life span (L1210 [11]) | Mean increased life span (L1210 [12]) |
| --- | --- | --- | --- | --- | --- | --- | --- | --- | --- | --- | --- | --- | --- | --- | --- | --- |
| Nc1ccn([C@@H]2O[C@H](CO)[C@@H](O)[C@@H]2O[N+](=O)[O-])c(=O)n1 | 0.6 µM | 17% | 0.4 µM | 118% | 10.8 days | 6 µM | 162% | 1000 µM | 7.4 days | 71% | 64% | 10.4 days | 16.6 days | 13.8 days |  |  |
| Nc1ccn([C@@H]2O[C@H](CO)[C@@H](O)[C@@H]2O)c(=O)n1 [CYTARABINE] | 0.02 µM | 102% | 0.01 µM | 157% | 14 days | 0.06 µM |  | 100 µM | 12.8 days | 128% |  | 13 days | 16.6 days | 16.25 days | 105% | 162% |
